# Publication PMC5987874 (The Journal of General Physiology, 2018)
# Numbering of substitutions follows the chain as printed. Like-named read-outs stand apart in the source and are kept apart here.
# How the values were obtained:
# [1] = target: T1, human Hv1 D123H (D^1.62H) (Homo sapiens, UniProt Q96D96, D123H); experiment: Whole-cell voltage clamp, Zn^2+ modulation of GAQ gating; assay type: cell-based
# T1 sequence (Q96D96 1-273 D123H): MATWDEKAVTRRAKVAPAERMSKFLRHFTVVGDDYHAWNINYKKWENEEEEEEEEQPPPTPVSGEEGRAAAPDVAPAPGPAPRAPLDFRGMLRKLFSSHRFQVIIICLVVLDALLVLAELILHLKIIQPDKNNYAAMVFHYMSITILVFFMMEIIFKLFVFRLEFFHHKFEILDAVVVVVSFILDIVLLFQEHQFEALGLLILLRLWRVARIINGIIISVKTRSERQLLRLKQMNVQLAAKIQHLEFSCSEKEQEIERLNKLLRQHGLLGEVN
# Summary of the method: (§1)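 Whole-cell patch clamp at ~21°C. Pipette and bath (mM): ~80 TMA-MeSO3, 100 Bis-Tris, 8 HCl, pH 6.5, 310–320 mOsm. ZnCl2 was diluted into bath solution and applied by gravity superfusion, at least 2 min per change. Test step voltage was set per construct from its V0.5. G_STEP = end-of-step current/(V−V_REV). Effect = 1 − G_Zn/G_control, fitted to the Hill equation. IC50 and nH are means ± SEM from separate cells. ΔpIC50 was tested by unpaired t test, P<0.05.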
# [2] = target: T2, human Hv1 D185H (D^3.61H) (Homo sapiens, UniProt Q96D96, D185H); experiment: as above; assay type: cell-based
# T2 sequence (Q96D96 1-273 D185H): T1 sequence (Q96D96 1-273 D123H) with H123D, D185H
# Summary of the method: as §1
# human Hv1 D130H-H140A = target: T3, human Hv1 D130H-H140A (Homo sapiens, UniProt Q96D96, D130H/H140A); experiment: as above; assay type: cell-based
# T3 sequence (Q96D96 1-273 D130H/H140A): T1 sequence (Q96D96 1-273 D123H) with H123D, D130H, H140A
# Summary of the method: as §1
# human Hv1 E119H-H140A = target: T4, human Hv1 E119H-H140A (Homo sapiens, UniProt Q96D96, E119H/H140A); experiment: as above; assay type: cell-based
# T4 sequence (Q96D96 1-273 E119H/H140A): T1 sequence (Q96D96 1-273 D123H) with E119H, H123D, H140A
# Summary of the method: as §1
# [3] = target: T5, human Hv1 H140A (H^2.40A) (Homo sapiens, UniProt Q96D96, H140A); conditions: ref Ramsey et al., 2006; cited from earlier work
# T5 sequence (Q96D96 1-273 H140A): T1 sequence (Q96D96 1-273 D123H) with H123D, H140A
# [4] = target: T6, human Hv1 E196H (E^4.38H) (Homo sapiens, UniProt Q96D96, E196H); experiment: Whole-cell voltage clamp, Zn^2+ modulation of GAQ gating; assay type: cell-based
# T6 sequence (Q96D96 1-273 E196H): T1 sequence (Q96D96 1-273 D123H) with H123D, E196H
# Summary of the method: as §1
# human Hv1 H140A-D185H = target: T7, human Hv1 H140A-D185H (Homo sapiens, UniProt Q96D96, D185H/H140A); experiment: as above; assay type: cell-based
# T7 sequence (Q96D96 1-273 H140A/D185H): T1 sequence (Q96D96 1-273 D123H) with H123D, H140A, D185H
# Summary of the method: as §1
# [5] = VSTEP 80 mV, calculated as log (IC50)
# [6] = read-out: Mean IC50 @ VSTEP, VSTEP 80 mV, pH 6.5, mean of fits in separate cells
# [7] = VSTEP 120 mV, calculated as log (IC50)
# [8] = read-out: IC50, fit of the mean data to a Hill function, Fig. 4D
structure (smiles),measurement,setting,value
"[Cl-].[Cl-].[Zn+2] [Zn^2+, ZnCl2]",Mean ΔpIC50 = (pIC50_1 - pIC50_2),[1]; D123H vs WT,0.11
same,"nH, fit of the mean data to a Hill function",[1]; Fig. 4B,0.8
same,Hill value,[1]; VSTEP 80 mV,0.95
same,pIC50,[1]; [5],5.56
same,IC50,"[1]; read-out: IC50, fit of the mean data to a Hill function, Fig. 4B",2.5 µM
same,IC50,[1]; [6],4.3 µM
same,"nH, fit of the mean data to a Hill function",[2]; Fig. 4D,0.6
same,Hill value,[2]; VSTEP 120 mV,0.77
same,pIC50,[2]; [7],5.38
same,IC50,[2]; [8],6.5 µM
same,Mean ΔpIC50 = (pIC50_1 - pIC50_2),human Hv1 D130H-H140A; D130H-H140A vs H140A,0.01
same,"nH, fit of the mean data to a Hill function",human Hv1 D130H-H140A; Fig. 4C,0.5
same,Hill value,human Hv1 D130H-H140A; VSTEP 80 mV,0.58
same,pIC50,human Hv1 D130H-H140A; [5],−4.42
same,IC50,"human Hv1 D130H-H140A; read-out: IC50, fit of the mean data to a Hill function, Fig. 4C",39.7 µM
same,IC50,human Hv1 D130H-H140A; [6],41.5 µM
same,Mean ΔpIC50 = (pIC50_1 - pIC50_2),human Hv1 E119H-H140A; E119H-H140A vs H140A,1.81
same,"nH, fit of the mean data to a Hill function",human Hv1 E119H-H140A; Fig. 4A,1.2
same,Hill value,human Hv1 E119H-H140A; VSTEP 120 mV,2.09
same,pIC50,human Hv1 E119H-H140A; [7],6.23
same,IC50,"human Hv1 E119H-H140A; read-out: IC50, fit of the mean data to a Hill function, Fig. 4A",0.67 µM
same,decrease of Zn^2+ potency by single mutation,[3],10- to 30 fold
same,Mean ΔpIC50 = (pIC50_1 - pIC50_2),[4]; E196H vs WT,−0.43
same,Hill value,[4]; VSTEP 100 mV,0.63
same,pIC50,"[4]; VSTEP 100 mV, calculated as log (IC50)",−4.63
same,"nH, fit of the mean data to a Hill function",human Hv1 H140A-D185H; Fig. 4D,0.6
same,Mean ΔpIC50 = (pIC50_1 - pIC50_2),human Hv1 H140A-D185H; H140A-D185H vs D185H,−0.42
same,Mean ΔpIC50 = (pIC50_1 - pIC50_2),human Hv1 H140A-D185H; H140A-D185H vs H140A,0.54
same,Hill value,human Hv1 H140A-D185H; VSTEP 120 mV,0.81
same,pIC50,human Hv1 H140A-D185H; [7],−4.96
same,IC50,human Hv1 H140A-D185H; [8],18 µM
